pIC50: −log10 of the molar value.
How the values were obtained:
Format in all cases: physicochemical
[1] = Antioxidant activity assessed as cupric ion reducing activity treated with MeOH solution measured as ratio of sample to trolox molar extinction coefficient after 20 mins by CUPRAC assay
Procedure, shortened: (§1)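 Reagents prepared separately: 10 mM CuSO4, 7.5 mM neocuproine and 1 M ammonium acetate buffer pH 7.0. Samples serially diluted from 6.75 μM to 1000 μM; Trolox reference at 10–70 μM. Each concentration run in triplicate. Incubated at 50°C for 20 min, then absorbance read at 450 nm for Cu(I)-neocuproine. TEAC = ε_sample/ε_Trolox.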

[2] = Antioxidant activity assessed as cupric ion reducing activity treated with 5% DMSO measured as ratio of sample to trolox molar extinction coefficient after 20 mins by CUPRAC assay; procedure, shortened: as §1
[3] = Antioxidant activity assessed as DPPH free radical scavenging activity treated with 5% DMSO after 50 mins; details: for pIC50: read-out: IC50
Procedure, shortened: (§2)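 Samples serially diluted from 6.75 μM to 1000 μM; BHT reference at 125–2000 μM. Sample added to 0.1 mM DPPH solution in 1:5 volume ratio. Kept in the dark at RT for 50 min, then absorbance read at 517 nm. Triplicates. Scavenging % = [1−(A_average−A_blank)/(A_control−A_blank)]×100. IC50 reported in μM as the level scavenging 50% of radical.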

[4] = Antioxidant activity assessed as DPPH free radical scavenging activity treated with methanol after 50 mins; procedure, shortened: as §2
[5] = Chemical stability in 5% aqueous DMSO assessed as compound remaining at 20 uM after 20 mins by HPLC analysis; details: read-out: Stability
[6] = Chemical stability in 5% aqueous DMSO assessed as compound remaining at 20 uM measured immediately post treatment by HPLC analysis; details: read-out: Stability
Procedure, shortened: (§3)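 Ring opening followed by reversed-phase HPLC-DAD on a C18 column (4.6 × 250 mm). Mobile phase water:acetonitrile 30:70 at 0.5 ml/min, 25°C. Detection at 254 nm, 5 μL injections. Cysteine release tracked from the peak of the aldehyde freed by ring cleavage. Injections made right after dissolution and again after 50 min.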

[7] = Chemical stability in PBS buffer assessed as compound remaining at 20 uM after 20 mins by HPLC analysis; details: read-out: Stability
[8] = Chemical stability in 5% aqueous DMSO assessed as compound remaining at 20 uM after 50 mins by HPLC analysis; details: read-out: Stability; procedure, shortened: as §3
[9] = Chemical stability in PBS buffer assessed as compound remaining at 20 uM measured immediately post treatment by HPLC analysis; details: read-out: Stability; procedure, shortened: as §3
[10] = Chemical stability in PBS buffer assessed as compound remaining at 20 uM after 50 mins by HPLC analysis; details: read-out: Stability; procedure, shortened: as §3
[11] = Chemical stability in 0.1 M phosphoric acid at pH 2 assessed as compound remaining at 20 uM measured immediately post treatment by HPLC analysis; details: read-out: Stability; procedure, shortened: as §3
[12] = Chemical stability in 0.1 M phosphoric acid at pH 2 assessed as compound remaining at 20 uM after 20 mins by HPLC analysis; details: read-out: Stability
[13] = Chemical stability in 0.1 M phosphoric acid at pH 2 assessed as compound remaining at 20 uM after 50 mins by HPLC analysis; details: read-out: Stability; procedure, shortened: as §3
[14] = Chemical stability in MeOH solution assessed as compound remaining at 20 uM measured immediately post treatment by HPLC analysis; details: read-out: Stability; procedure, shortened: as §3
[15] = Chemical stability in MeOH solution assessed as compound remaining at 20 uM after 20 mins by HPLC analysis
[16] = Chemical stability in MeOH solution assessed as compound remaining at 20 uM after 50 mins by HPLC analysis; procedure, shortened: as §3

Row | SMILES | Ratio [1] | Ratio [2] | pIC50 [3] | pIC50 [4] | remaining at 20 min, 20 µM [5] [%] | remaining at 0 min, 20 µM [6] [%] | remaining at 20 min, 20 µM [7] [%] | remaining at 50 min, 20 µM [8] [%] | remaining at 0 min, 20 µM [9] [%] | remaining at 50 min, 20 µM [10] [%] | remaining at 0 min, 20 µM [11] [%] | remaining at 20 min, 20 µM [12] [%] | remaining at 50 min, 20 µM [13] [%] | remaining at 0 min, 20 µM [14] [%] | Stability [15] [%] | Stability [16] [%] | IC50 [3]
1 | O=C(O)[C@@H]1CSC(c2ccccc2)N1 (mixture of isomers) | 1.54 | 0.99 | 4.34 | 3.07 | 27.8 | 76.3 | 27.8 | 13.8 | 78.4 | 13.8 | 85 | 62.4 | 49.9 | 96.1 | 95.7 | 95.4 | –
2 | O=C(O)[C@@H]1CSC(c2cccc(Cl)c2)N1 (mixture of isomers) | 1.5 | ND(Insoluble) | – | – | – | – | – | – | – | – | – | – | – | – | – | – | ND(Insoluble)
3 | O=C(O)[C@@H]1CSC(c2ccc(Cl)cc2)N1 (mixture of isomers) | 1.52 | ND(Insoluble) | – | – | – | – | – | – | – | – | – | – | – | – | – | – | ND(Insoluble)
4 | Cc1ccc(C2N[C@H](C(=O)O)CS2)cc1 (mixture of isomers) | 1.22 | ND(Insoluble) | – | – | – | – | – | – | – | – | – | – | – | – | – | – | ND(Insoluble)
5 | O=C(O)[C@@H]1CSC(c2cccc(F)c2F)N1 (mixture of isomers) | 0.83 | 0.84 | 4.33 | < 3.00 | 50 | 83.7 | 69.3 | 28.7 | 92.7 | 50.1 | 87.3 | 64.6 | 43.5 | 100 | 100 | 98.8 | –
6 | Cc1ccccc1C1N[C@H](C(=O)O)CS1 (mixture of isomers) | 0.57 | 0.75 | 4.41 | 4.34 | 5.9 | 6.8 | 11.3 | 5.6 | 15.2 | 8.9 | 12.9 | 11.3 | 10.1 | 4 | 4.1 | 4.2 | –
7 | N#Cc1ccccc1C1N[C@H](C(=O)O)CS1 (mixture of isomers) | ND(Insoluble) | ND(Insoluble) | < 3.00 | < 3.00 | – | – | – | – | – | – | – | – | – | – | – | – | –
8 | O=C(O)[C@@H]1CSC(c2c(F)cccc2F)N1 (mixture of isomers) | 0.83 | 1.05 | 4.42 | 3.46 | 39.2 | 53.8 | 61.1 | 38.2 | 79.4 | 46.9 | 96.2 | 72.3 | 54.8 | 100 | 99.4 | 98.2 | –
9 | O=C(O)[C@@H]1CSC(c2cccc(Cl)c2Cl)N1 (mixture of isomers) | 0.93 | 0.99 | 4.21 | 4.34 | 16.6 | 17.8 | 17.4 | 15.7 | 15.3 | 17.9 | 21.7 | 17.5 | 14.2 | 15.5 | 25.2 | 38.2 | –
10 | O=C(O)[C@@H]1CSC(c2ccccc2Br)N1 (mixture of isomers) | 0.8 | 1 | 4.42 | 4.41 | 16.2 | 19 | 16.3 | 14.3 | 11.6 | 18.5 | 14.1 | 11.5 | 9.5 | 70.5 | 74 | 75.6 | –
11 | O=C(O)[C@@H]1CSC(c2ccc([N+](=O)[O-])cc2)N1 (mixture of isomers) | 0.74 | ND(Insoluble) | – | – | – | – | – | – | – | – | – | – | – | – | – | – | ND(Insoluble)
12 | COc1ccccc1C1N[C@H](C(=O)O)CS1 (mixture of isomers) | 0.96 | 0.79 | 4.53 | 3.47 | 43.9 | 82.8 | 34 | 26.8 | 82.5 | 21 | 92.9 | 78.9 | 67.6 | 100 | 98.6 | 97.3 | –
13 | COc1ccc(C2N[C@H](C(=O)O)CS2)cc1 (mixture of isomers) | ND(Insoluble) | ND(Insoluble) | – | – | – | – | – | – | – | – | – | – | – | – | – | – | ND(Insoluble)
14 | Cc1cc(C(C)(C)C)c(O)c(C(C)(C)C)c1 [BUTYLATED HYDROXYTOLUENE] | – | – | – | 3.29 | – | – | – | – | – | – | – | – | – | – | – | – | ND(Insoluble)
15 | N[C@@H](CS)C(=O)O [CYSTEINE] | 0.63 | 0.49 | 4.74 | 4.72 | – | – | – | – | – | – | – | – | – | – | – | – | –

— ChEMBL document CHEMBL3779882, “The cysteine releasing pattern of some antioxidant thiazolidine-4-carboxylic acids” (Eur J Med Chem, 2016)
